Assay results from publication PMC3227540 (Science translational medicine, 2011).
Where two headings read alike, the source gives them in different places.

Tests used:
[1] = molecular target: T1, TTR (Homo sapiens, UniProt P02766); experiment: Fluorescence polarization; details: competitive displacement of probe 1, apparent binding constant
Procedure, shortened: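 Competitive displacement of the fluorescent probe from the TTR thyroxine-binding pocket under physiological conditions. The test compound is titrated from 0.01 to 50 μM, and fluorescence polarization is read at excitation 485 nm and emission 525 nm. The dose-dependent drop in polarization is fitted to give the apparent binding constant, Kapp. Run in triplicate; SD reported.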

[2] = molecular target: T1, TTR; experiment: Surface plasmon resonance; type: binding; details: SPR
[3] = molecular target: human wild type TTR (Homo sapiens, UniProt P02766); experiment: Isothermal titration calorimetry; details: two-site binding model; for Kd: ITC
[4] = molecular target: T1, TTR; experiment: Acid-mediated TTR amyloidogenesis; type: biochemical; details: kinetic aggregation assay over 5 days, TTR 3.6 μM, ligand 3.0 μM
[5] = system: AC16 cells; experiment: Inhibition of V122I TTR cytotoxicity towards AC16 cells; type: cell-based, human; details: TTR and ligands 8 μM
[6] = molecular target: COX-1 (Homo sapiens, UniProt P23219); experiment: COX-1 enzymatic inhibition; type: biochemical; details: read-out: COX-1 inhibition
[7] = system: IMR-32 cells; experiment: Inhibition of WT-TTR cytotoxicity towards IMR-32 neuroblastoma cells; type: cell-based, human; details: fig. S8B
[8] = molecular target: serum TTR (Homo sapiens, UniProt P02766); experiment: Stabilization of human serum TTR against acid-mediated denaturation; type: biochemical; details: 50 μM compound, acid treatment 72 hours

Chain of COX-1 (P23219 24-599): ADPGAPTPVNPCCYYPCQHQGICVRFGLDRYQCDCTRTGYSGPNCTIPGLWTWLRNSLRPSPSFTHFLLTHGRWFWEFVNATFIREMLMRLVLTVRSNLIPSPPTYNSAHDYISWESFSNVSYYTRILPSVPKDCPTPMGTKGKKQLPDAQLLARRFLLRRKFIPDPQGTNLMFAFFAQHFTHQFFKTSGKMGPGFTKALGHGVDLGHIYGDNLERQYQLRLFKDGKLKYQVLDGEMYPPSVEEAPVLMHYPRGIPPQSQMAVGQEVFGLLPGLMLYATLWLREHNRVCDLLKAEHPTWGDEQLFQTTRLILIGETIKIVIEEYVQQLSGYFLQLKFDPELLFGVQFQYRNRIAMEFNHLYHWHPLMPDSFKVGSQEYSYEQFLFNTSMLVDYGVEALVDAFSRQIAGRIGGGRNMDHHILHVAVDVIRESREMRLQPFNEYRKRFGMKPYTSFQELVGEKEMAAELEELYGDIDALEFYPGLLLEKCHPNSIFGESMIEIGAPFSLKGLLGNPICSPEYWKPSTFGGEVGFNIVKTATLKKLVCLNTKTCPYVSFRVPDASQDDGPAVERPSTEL

| Structure (SMILES) | Kapp [1] [µM] | fold lower target residence time than ligand 7 [2] | Kd ([3]; read-out: Kd1, first site) [nM] | Kd ([3]; read-out: Kd2, second site) [nM] | ITC binding affinity (in words) [3] | koff, fold faster than ligand 7 [2] | Fibril formation at substoichiometric ligand (in words) [4] | Rescue of AC16 cell viability from V122I TTR proteotoxicity (in words) [5] | inhibition at 10 µM [6] [%] | Performance against WT-TTR toxicity in IMR-32 cells (in words) [7] | % tetramer at 72 hrs (of tetramer present at 0 hours) [8] [%] |
| --- | --- | --- | --- | --- | --- | --- | --- | --- | --- | --- | --- |
| O=C(O)Cc1ccccc1Nc1c(Cl)cccc1Cl [diclofenac] | 4.66 | ~40 x |  |  |  |  |  |  |  |  |  |
| O=C(c1cc(O)c(O)c([N+](=O)[O-])c1)c1ccccc1F [Ro 41-0960] |  |  | 15 | 2000 | low nanomolar affinity | ~ 5 x | dramatically slowed fibril formation | completely rescued |  |  |  |
| O=C(O)c1cccnc1Nc1cccc(C(F)(F)F)c1 [niflumic acid] |  | ~ 20 x |  |  |  |  |  | performed poorly | 94 | performed poorly | 11.5 |
| O=[N+]([O-])c1cc(O)c(O)c([N+](=O)[O-])c1 [3,5-dinitrocatechol] |  |  |  |  |  |  |  | performed poorly |  | performed poorly | 37.6 |
